Assay outcomes: PubChem, several laboratories
Most compounds without a hit are left out; they make up all but 2.1% or so of the library.
Runt-CBFb FRET = Runt domain-CBFb interaction inhibition | Q01196+Q13951 | Cerulean-Runt/Venus-CBFb FRET ratio 530/480, 1 h | inhibition, % at 20 µM | actives 0.46% (n = 220,000) | AID 1496;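 active = inhibition over about 50% at 20 µM in the single-dose screen, limit read from the data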;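 note: 0% = DMSO wells and 100% = excess unlabeled CBFb competitor control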
Target sequence (Q01196 whole entry, looked up, the tested form may be a part): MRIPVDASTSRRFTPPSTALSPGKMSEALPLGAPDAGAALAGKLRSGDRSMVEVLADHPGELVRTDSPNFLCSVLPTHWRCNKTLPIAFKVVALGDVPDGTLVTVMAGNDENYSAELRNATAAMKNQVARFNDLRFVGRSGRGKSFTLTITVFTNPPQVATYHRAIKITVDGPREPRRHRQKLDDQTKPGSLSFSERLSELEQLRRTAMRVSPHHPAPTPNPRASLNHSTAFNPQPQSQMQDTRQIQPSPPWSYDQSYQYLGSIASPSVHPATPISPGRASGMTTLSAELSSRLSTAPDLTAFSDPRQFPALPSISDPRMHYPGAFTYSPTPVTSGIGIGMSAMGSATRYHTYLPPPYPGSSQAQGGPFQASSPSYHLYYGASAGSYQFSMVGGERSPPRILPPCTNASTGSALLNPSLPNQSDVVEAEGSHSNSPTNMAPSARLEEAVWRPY
Target sequence (Q13951 whole entry, looked up, the tested form may be a part): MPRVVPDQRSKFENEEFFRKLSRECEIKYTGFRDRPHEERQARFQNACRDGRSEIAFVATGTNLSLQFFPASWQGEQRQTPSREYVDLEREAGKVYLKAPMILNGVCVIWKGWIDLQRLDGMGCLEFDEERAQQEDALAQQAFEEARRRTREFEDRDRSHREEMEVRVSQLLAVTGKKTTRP
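Measured by: fluorescence energy transfer, 422 nm excitation, 530/480 nm emission; test system: Cerulean-tagged RUNX1 Runt domain (FRET donor) fusion protein; buffer or medium: Tris pH 7.5 buffer with BSA; compound: one dose, 20 µM compound, 1% DMSO; times: two 1 h room-temperature incubations shielded from light; benchmarks: unlabeled CBFb 5 µM, positive control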
RanGTP-Impb inh = inhibitors of RanGTP-importin-beta interaction, primary screen, biochemical, FRET, CFP-Ran, YFP-importin-beta, homogeneous | cell-free CFP-Ran/YFP-importin-beta FRET ratio | inhibition, % (test concentration not listed) | actives 1.1% (n = 300,000) | AID 2216;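 active = more than half of the replicate wells show a fall in the fluorescence ratio signal beyond about 16%, limit read from the data, passing the limit was not always enough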;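 note: 0% = DMSO wells and 100% = Ran loaded with GDP instead of GTP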
Hck Nef HTS = inhibitors of human Hck kinase activated by Nef; inhibition, % at 20 µM; actives 0.68% (n = 220,000); Recombinant Hck-YEEI plus Nef, Z-Lyte FRET kinase assay; AID 463187;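 active = Hck-Nef kinase inhibition above about 50%, limit read from the data; inactive = inhibition below that limit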;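 note: 0% = DMSO with Hck plus Nef and 100% = Hck alone without Nef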
TNF necrop inh = TNF-alpha cell death inhibition in Jurkat FADD-/- cells; actives 0.068% (n = 220,000); Jurkat FADD-/- TNF necroptosis rescue, ATP luminescence, 24 h; 0 = TNF only, 100 = no-TNF cells; activation (protection from cell death), % at 10 µM;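 active = activation, meaning protection from cell death, of at least 50% relative to plate controls; inactive = activation below 50%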;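 note: necroptosis triggered by 40 ng/mL TNF-alpha added together with compound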
Runt-SMMHC FRET = inhibitors of human RUNX1 Runt domain binding to CBFb-SMMHC; Q01196+Q13951; Cerulean-Runt/Venus-CBFb-SMMHC FRET ratio 530/480, 1 h; inhibition, % at 20 µM; actives 0.74% (n = 220,000);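 active = mean inhibition across duplicate retests at 20 µM reaching about 50%, limit read from the data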;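 note: 0% = DMSO wells and 100% = wells with excess untagged CBFb-SMMHC; inhibitors lower the FRET ratio by blocking Runt binding to CBFb-SMMHC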
L929 necroptosis = blocks zVAD induced death of L929 cells | L929 zVAD necroptosis rescue, ATP luminescence, 24 h; with zVAD 60 µM | viability rescue, % at 10 µM | actives 0.38% (n = 220,000) | AID 1377;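 active = activation, scaled between plate controls, above about 75%, limit read from the data; inactive = activation under that limit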;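 note: 0% = zVAD with DMSO and 100% = DMSO alone without zVAD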
Numbers without * were called inactive; · = not tested or not shown; + = active, no number.

SMILES	Runt-CBFb FRET	RanGTP-Impb inh	Hck Nef HTS	TNF necrop inh	Runt-SMMHC FRET	L929 necroptosis
Cc1ccc(Oc2nc3ccccn3c(=O)c2/C=C(\C#N)C(=O)NC2CCS(=O)(=O)C2)cc1 (stereo unspecified)	73*	29*	-3	-5	82*	0
CCN(CC)c1ccc2cc(C(=O)Nc3ccccn3)c(=O)oc2c1	18	161*	20	4	62*	1
COc1ccccc1OCc1nn[nH]n1	·	-4	·	·	·	·
CCOC(=O)C1(Cc2cccc(OC)c2)CCN(Cc2cccc3cnccc23)CC1	6	86*	-10	0	6	-1
COc1ccccc1NC(=O)c1c(N=Cc2ccccc2O)cnn1C	-1	-1	21	-4	-4	1
CCOC(=O)c1cc2c(=O)n3ccccc3nc2n(CC2CCCO2)c1=NC(C)=O (stereo unspecified)	42	71*	193*	-4	59*	-1
CCN(c1ccccc1)S(=O)(=O)c1ccc(Cl)c(NC(=O)COC(=O)c2cc(O)c3ccccc3c2O)c1	10	1	80*	-12	-34	-1
Cc1nn2c(COc3ccc(NC(=O)c4ccccc4Cl)cc3)nnc2c2ccccc12	0	-2	5	-2	0	5
CN(Cc1nccn1C)C(=O)c1ccc(OC2CCN(CCc3ccccc3)CC2)cc1	·	1	·	·	·	·
Cc1cc(/C=C2\SC(=S)NC2=O)c(C)n1-c1ccc(O)cc1	-10	23*	30	3	-38	1
CCN(CC)c1ccc2cc(C=O)c(=O)oc2c1	17	126*	6	-2	60*	0
O=C(Nc1cccc(F)c1)C1CCN(C(=O)NCc2ccccc2)CC1	·	5	·	·	·	·
COc1cccc(OC)c1OCc1cc(C2C3CCCC=C3C(C#N)=C(N)C2(C#N)C#N)c(C)cc1C (stereo unspecified)	13	-12	1	-12	-1	-1
O=C(COC(=O)c1cc(S(=O)(=O)N2CCCCC2)ccc1N1CCOCC1)NC1CCS(=O)(=O)C1 (stereo unspecified)	-1	-1	7	0	-1	2
Cc1ccc(S(=O)(=O)c2cc3c(=O)n4ccccc4nc3n(C)c2=N)cc1C	·	173*	·	·	·	·
CCC1OC23CCCCC2C(C#N)(C(=N)O3)C1(C#N)C#N (stereo unspecified)	24	27*	0	-2	52	0
Cn1c(N/N=C/c2c[nH]c3ccccc23)nc2ccccc21	5	5	-1	-9	2	1
CCNc1nc2nc3ccc(C)cn3c(=O)c2cc1C(=O)NCC1CCCO1 (stereo unspecified)	19	185*	+	1	91*	-1
CCOC(=O)C1(Cc2cccc(OC)c2)CCN(Cc2cnc(SC)nc2)CC1	4	68*	17	1	7	-1
O=C1NC(Cc2c[nH]c3ccccc23)C(=O)N1CCOc1ccc(F)cc1 (stereo unspecified)	-1	-1	0	65*	-3	7
COc1ccccc1CCNC(=O)C(=O)NCCC1CCCCN1S(=O)(=O)c1ccccc1 (stereo unspecified)	·	37*	·	·	·	·
Cn1c(-c2cc3ccc(OC(=O)C(C)(C)C)cc3oc2=O)nc2ccccc21	12	150*	25	0	-14	0
N=c1c(S(=O)(=O)c2ccc(F)cc2)cc2c(=O)n3ccccc3nc2n1CC1CCCO1 (stereo unspecified)	·	175*	·	·	·	·
COc1ccc(-c2coc3cc4oc(=O)c5ccccc5c4cc23)cc1F	-1	2	4	-8	3	-1
O=c1[nH]c2c(=O)[nH]cnc2nc1-c1ccccc1	·	47*	·	·	·	·
SMILES	Runt-CBFb FRET	RanGTP-Impb inh	Hck Nef HTS	TNF necrop inh	Runt-SMMHC FRET	L929 necroptosis
Cc1c(CCC(=O)O)c(=O)oc2cc(O)ccc12	33	3	9	0	75*	2
CCN(CC)c1ccc2nc3c4ccccc4c(=O)cc-3oc2c1	·	-1	·	·	·	·
Cc1oc(C)c2c(=O)ccc3c(c12)OC(N)=C(C#N)C3c1ccccc1Cl (stereo unspecified)	15	28*	1	-9	32	0
CCOC(=O)CNC(=O)c1cc(-c2ccccn2)nc2c(C)c(Cl)ccc12	-1	3	-5	0	-3	2
Oc1c(C=NCc2ccncc2)sc2ccccc12	42	13	6	-2	66*	-1
COc1ccccc1CCNC(=O)C(=O)Nc1cc2c3c(c1)CC(=O)N3CCC2	·	3	·	·	·	·
CN1C(=O)Cc2cc(S(=O)(=O)N3CCOCC3)ccc21	0	39*	0	-1	3	1
CSc1nc(O)c(C(c2cccc([N+](=O)[O-])c2)c2c(O)nc(SC)[nH]c2=O)c(=O)[nH]1	0	5	14	1	-2	2
O=C(N/N=C/c1c(O)n(-c2ccc(Cl)cn2)c(=O)c2ccccc12)c1ccncc1	-22	-6	-5	1	86*	0
CC1CN(Cc2cc(=O)oc3cc(O)c(Cl)cc23)CC(C)O1 (stereo unspecified)	·	61*	·	·	·	·
CCOCCCn1c(=NC(=O)c2cccs2)c(C#N)cc2c(=O)n3ccccc3nc21	86*	105*	22	-1	81*	0
COc1ccccc1NC(=O)CCC(=O)OCC(=O)c1ccc(C)c([N+](=O)[O-])c1	·	-1	·	·	·	·
Cc1ccc(S(=O)(=O)c2cc3c(=O)n4cccc(C)c4nc3n(CC3CCCO3)c2=N)cc1 (stereo unspecified)	112*	·	·	·	38	·
CN(C(=O)C(=O)c1cn(CC(=O)N2CCCC2)c2ccccc12)C1CCCCC1	·	5	·	·	·	·
CN(Cc1ccccc1)C(=S)Nc1ccc(OC(F)F)cc1	0	-1	9	2	0	1
CCOc1ccc(CN2CCN(Cc3cc4ccccc4[nH]3)CC2CCO)cc1 (stereo unspecified)	4	21*	17	2	-7	3
CCOC(=O)C1(CCOc2ccccc2)CCN(Cc2cccc(OC)c2O)CC1	·	3	·	·	·	·
CN(C)Cc1c(O)c(Cl)cc2c3c(c(=O)oc12)CCCC3	88*	43*	137*	0	59*	-1
FC(F)(F)c1cccc(NC(=S)Nc2cccc(NC(=S)Nc3cccc(C(F)(F)F)c3)n2)c1	23	15*	1	-3	5	0
Cc1ccc(-c2c(C(=O)Nc3ccccc3C)c(C)[nH]c(=S)c2C#N)o1	-20	2	56*	-1	-101	1
Cn1cccc1/C=C1\Cc2ccccc2C1=O	19	75*	19	-2	33	49
CCOC(=O)/C=C/C(=O)N1CCN(C(=O)/C=C/C(=O)OCC)CC1	0	2	13	-15	0	-2
Cc1ccc(NC(=O)CN(C)C(=S)NC2CC2)cc1	2	2	23	-2	-1	1
O=C(c1cc2nc(-c3ccc(Cl)cc3)cc(C(F)(F)F)n2n1)N1CCOCC1	-2	6	23	0	0	2
CCCc1n(CC(O)COC2CCCCC2)c2ccccc2[n+]1C (stereo unspecified)	·	0	18	-1	·	4
Cn1cnnc1SCC(=O)Nc1cc(S(=O)(=O)N2CCCCCC2)ccc1Cl	-3	-3	3	0	9	0
CC(C)c1ccc(N(CC(=O)NCc2ccco2)C(=O)CCC(=O)Nc2nccs2)cc1	·	-1	·	·	·	·
